The results in this text go back to PMC7237957 (European Heart Journal Cardiovascular Imaging, 2019).

Molecules are shown by their SMILES. Like-named read-outs stand apart in the source and are kept apart here.

Assay type in all cases: binding
Assay [1] concerns the target T1, rodent carotid thrombus (Rattus norvegicus, UniProt O08619).
T1 sequence (O08619 39-732 limits assumed): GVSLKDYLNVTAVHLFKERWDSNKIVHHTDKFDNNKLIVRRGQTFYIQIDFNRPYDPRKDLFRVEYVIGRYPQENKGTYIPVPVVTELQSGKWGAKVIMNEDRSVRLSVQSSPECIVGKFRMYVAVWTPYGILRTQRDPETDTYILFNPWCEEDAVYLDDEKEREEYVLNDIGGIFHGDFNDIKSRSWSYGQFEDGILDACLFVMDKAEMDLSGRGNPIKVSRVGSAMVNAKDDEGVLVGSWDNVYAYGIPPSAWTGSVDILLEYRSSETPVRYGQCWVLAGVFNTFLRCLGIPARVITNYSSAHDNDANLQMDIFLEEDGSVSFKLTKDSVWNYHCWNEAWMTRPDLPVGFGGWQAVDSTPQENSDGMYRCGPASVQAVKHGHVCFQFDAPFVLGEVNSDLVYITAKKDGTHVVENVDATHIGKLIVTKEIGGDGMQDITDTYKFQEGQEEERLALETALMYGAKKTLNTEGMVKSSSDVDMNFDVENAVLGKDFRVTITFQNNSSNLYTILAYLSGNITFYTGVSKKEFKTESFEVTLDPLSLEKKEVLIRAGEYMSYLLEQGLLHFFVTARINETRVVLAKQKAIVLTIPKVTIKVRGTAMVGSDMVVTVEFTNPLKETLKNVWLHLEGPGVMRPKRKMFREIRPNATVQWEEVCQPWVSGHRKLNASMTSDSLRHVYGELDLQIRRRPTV
The conditions noted are these: rodent explanted thrombus sections; 5 μM co-incubated. Summed up:
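Thrombosed left common carotid (ferric chloride model) was harvested from one rat after sacrifice. Sections were de-paraffinised, rehydrated and incubated 2 h at 37°C with 18F-tracer alone or with 5 μM unlabelled tracer, scrambled peptide or iodoacetamide. They were then washed, dried and exposed to a phosphor screen. Greyscale intensity was read in equal ROIs; %SB = tracer-only minus inhibitor sections.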

For assay [2], the target named is T2, Factor XIIIa (Homo sapiens, UniProt P00488).
T2 sequence (P00488 39-732 limits assumed): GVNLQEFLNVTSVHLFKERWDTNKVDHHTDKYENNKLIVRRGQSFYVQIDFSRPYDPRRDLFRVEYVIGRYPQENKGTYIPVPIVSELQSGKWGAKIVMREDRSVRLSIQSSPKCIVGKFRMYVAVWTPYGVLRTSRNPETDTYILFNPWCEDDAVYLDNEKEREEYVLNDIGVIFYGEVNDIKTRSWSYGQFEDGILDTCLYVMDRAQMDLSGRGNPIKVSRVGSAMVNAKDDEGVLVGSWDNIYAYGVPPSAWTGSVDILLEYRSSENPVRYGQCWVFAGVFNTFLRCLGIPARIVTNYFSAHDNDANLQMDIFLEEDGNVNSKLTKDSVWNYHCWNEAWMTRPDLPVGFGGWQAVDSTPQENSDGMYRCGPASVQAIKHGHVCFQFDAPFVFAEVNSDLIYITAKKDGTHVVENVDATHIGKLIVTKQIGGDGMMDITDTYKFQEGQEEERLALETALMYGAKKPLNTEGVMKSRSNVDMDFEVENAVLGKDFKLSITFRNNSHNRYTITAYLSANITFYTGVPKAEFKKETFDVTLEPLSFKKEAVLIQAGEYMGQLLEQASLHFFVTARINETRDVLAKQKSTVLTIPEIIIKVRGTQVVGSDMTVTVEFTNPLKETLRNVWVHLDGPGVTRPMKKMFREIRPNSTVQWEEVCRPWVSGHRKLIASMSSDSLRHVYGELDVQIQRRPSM
The conditions noted are these: co-infusion of iodoacetamide 10 mg/mL, n = 10. Summed up: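 Native blood from healthy male volunteers was pumped at 10 mL/min for 5 min through three 37°C chambers over porcine aortic strips (intima removed), at 212 s−1 (low shear) or 1690 s−1 (high shear), then flushed with saline. Tracer was infused at 4.6 ± 0.5 MBq/mL, or 5.5 ± 0.9 MBq/mL with 10 mg/mL iodoacetamide. Strips were scanned by NanoPET/CT; equal thrombus VOIs (kBq/mL) were divided by infused MBq.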

In assay [3] the target is T3, human thrombus (Homo sapiens, UniProt P00488).
T3 sequence (P00488 39-732 limits assumed): T2 sequence (P00488 39-732 limits assumed)
Put plainly: Autoradiography of ex vivo human thrombus sections with blocking. The conditions noted are these: human explanted thrombus sections; 5 μM co-incubated. Summed up:
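Paraffin-embedded cross-sections of ex vivo human thrombi (n = 3) were de-paraffinised, rehydrated and incubated 2 h at 37°C with 18F-tracer alone or co-incubated with unlabelled tracer, scrambled peptide or iodoacetamide (each 5 μM), in quadruplicate. Slides were washed twice in phosphate buffer, air-dried and exposed to a phosphor screen. Equal ROIs gave greyscale pixel intensity; %SB = tracer-only minus inhibitor-section activity.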

With `NC(=O)CI` [iodoacetamide, Iodoacetamide], the “Effect on 18F-ENC2015 uptake (autoradiography)” value in assay [1] and in assay [3] was “no effect” throughout. Besides, the “Reduction of 18F-ENC2015 thrombus binding” value was determined as 87% in assay [2] (high shear thrombi) and 88% in assay [2] (low shear thrombi).
